Calls of active or inactive are those of the source. No cut-off for these calls is given here.
How the values were obtained:
[1] = system: Plasmodium berghei; experiment: Antimalarial activity against Plasmodium berghei infected in mouse up to 640 mg/kg, sc administered 72 hrs post infection; type: functional, organism-based; design: dose 640 mg/kg
Method in brief: (§1)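 Antimalarial screen in P. berghei-infected mice, doses in mg/kg. The read-out is the gain in mean survival time of treated animals over untreated controls. Toxicity is recorded at the dose levels tested.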

[2] = system: Trypanosoma brucei rhodesiense; experiment: Antitrypanosomal activity against Trypanosoma rhodesiense CT infected in ICR/HA Swiss mouse assessed as 30-day increase in survival time at 1.25 mg/kg relative to control; type: functional, organism-based; design: dose 1.25 mg/kg
Method in brief: (§2)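 Mice infected with T. rhodesiense, dosed per mg of compound per kg body weight, five mice per dose level. A cure means survival extended 30 days beyond untreated controls, so at most five cures per dose. Non-curative effects are given as ΔMST, the gain in mean survival time in days versus controls. Toxic deaths are flagged separately.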

[3] = system: Trypanosoma brucei rhodesiense; experiment: Antitrypanosomal activity against Trypanosoma rhodesiense CT infected in ICR/HA Swiss mouse assessed as 30-day increase in survival time at 2.5 mg/kg relative to control; type: functional, organism-based; design: dose 2.5 mg/kg; method in brief: as §2
[4] = system: Trypanosoma brucei rhodesiense; experiment: Antitrypanosomal activity against Trypanosoma rhodesiense CT infected in ICR/HA Swiss mouse assessed as 30-day increase in survival time at 5 mg/kg relative to control; type: functional, organism-based; design: dose 5 mg/kg; method in brief: as §2
[5] = system: Trypanosoma brucei rhodesiense; experiment: Antitrypanosomal activity against Trypanosoma rhodesiense CT infected in ICR/HA Swiss mouse assessed as 30-day increase in survival time at 10 mg/kg relative to control; type: functional, organism-based; design: dose 10 mg/kg; method in brief: as §2
[6] = system: Trypanosoma brucei rhodesiense; experiment: Antitrypanosomal activity against Trypanosoma rhodesiense CT infected in ICR/HA Swiss mouse assessed as 30-day increase in survival time at 20 mg/kg relative to control; type: functional, organism-based; design: dose 20 mg/kg; method in brief: as §2
[7] = system: Trypanosoma brucei rhodesiense; experiment: Antitrypanosomal activity against Trypanosoma rhodesiense CT infected in ICR/HA Swiss mouse assessed as 30-day increase in survival time at 80 mg/kg relative to control; type: functional, organism-based; design: dose 80 mg/kg; method in brief: as §2
[8] = system: Trypanosoma brucei rhodesiense; experiment: Antitrypanosomal activity against Trypanosoma rhodesiense CT infected in ICR/HA Swiss mouse assessed as increase in mean survival time at 20 mg/kg; type: functional
Method in brief: (§3)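 Mice, five per dosage level, each dosed in mg of compound per kg body weight. ΔMST is the increase in mean survival time of treated over untreated infected controls, in days. A cure is a 30-day survival increase over controls, with at most five cures per dose. Deaths attributed to compound toxicity were scored as toxic deaths.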

[9] = system: Trypanosoma brucei rhodesiense; experiment: Antitrypanosomal activity against Trypanosoma rhodesiense CT infected in ICR/HA Swiss mouse assessed as increase in mean survival time at 40 mg/kg; type: functional; method in brief: as §3
[10] = system: Mus musculus; experiment: Toxicity in ICR/HA Swiss mouse infected with Trypanosoma rhodesiense CT assessed as mortality at 160 mg/kg; type: organism-based; design: dose 160 mg/kg; settings: in vivo; method in brief: as §3
[11] = system: Mus musculus; experiment: Toxicity in ICR/HA Swiss mouse infected with Trypanosoma rhodesiense CT assessed as mortality at 320 mg/kg; type: organism-based; design: dose 320 mg/kg; settings: in vivo; method in brief: as §3
[12] = system: Mus musculus; experiment: Toxicity in ICR/HA Swiss mouse infected with Trypanosoma rhodesiense CT assessed as mortality at 640 mg/kg; type: organism-based; design: dose 640 mg/kg; settings: in vivo; method in brief: as §3
[13] = system: Trypanosoma brucei rhodesiense; experiment: Antitrypanosomal activity against Trypanosoma rhodesiense CT infected in ICR/HA Swiss mouse assessed as 30-day increase in survival time at 40 mg/kg relative to control; type: functional, organism-based; design: dose 40 mg/kg; method in brief: as §2
[14] = system: Trypanosoma brucei rhodesiense; experiment: Antitrypanosomal activity against Trypanosoma rhodesiense CT infected in ICR/HA Swiss mouse assessed as 30-day increase in survival time at 160 mg/kg relative to control; type: functional, organism-based; design: dose 160 mg/kg; method in brief: as §2
[15] = system: Trypanosoma brucei rhodesiense; experiment: Antitrypanosomal activity against Trypanosoma rhodesiense CT infected in ICR/HA Swiss mouse assessed as 30-day increase in survival time at 320 mg/kg relative to control; type: functional, organism-based; design: dose 320 mg/kg; method in brief: as §2
[16] = system: Trypanosoma brucei rhodesiense; experiment: Antitrypanosomal activity against Trypanosoma rhodesiense CT infected in ICR/HA Swiss mouse assessed as 30-day increase in survival time at 640 mg/kg relative to control; type: functional, organism-based; design: dose 640 mg/kg; method in brief: as §2
[17] = system: Trypanosoma brucei rhodesiense; experiment: Antitrypanosomal activity against Trypanosoma rhodesiense CT infected in ICR/HA Swiss mouse assessed as increase in mean survival time at 1.25 mg/kg; type: functional; method in brief: as §3
[18] = system: Mus musculus; experiment: Toxicity in ICR/HA Swiss mouse infected with Trypanosoma rhodesiense CT assessed as mortality at 40 mg/kg; type: organism-based; design: dose 40 mg/kg; settings: in vivo; method in brief: as §3
[19] = system: Trypanosoma brucei rhodesiense; experiment: Antitrypanosomal activity against Trypanosoma rhodesiense CT infected in ICR/HA Swiss mouse assessed as increase in mean survival time at 2.5 mg/kg; type: functional; method in brief: as §3
[20] = system: Trypanosoma brucei rhodesiense; experiment: Antitrypanosomal activity against Trypanosoma rhodesiense CT infected in ICR/HA Swiss mouse assessed as increase in mean survival time at 5 mg/kg; type: functional; method in brief: as §3
[21] = system: Mus musculus; experiment: Toxicity in ICR/HA Swiss mouse infected with Trypanosoma rhodesiense CT assessed as mortality at 20 mg/kg; type: organism-based; design: dose 20 mg/kg; settings: in vivo; method in brief: as §3
[22] = system: Plasmodium berghei; experiment: Antimalarial activity against Plasmodium berghei infected in mouse assessed as increase in mean survival time at 640 mg/kg, sc administered 72 hrs post infection; type: functional; settings: route subcutaneous
[23] = system: Trypanosoma brucei rhodesiense; experiment: Antitrypanosomal activity against Trypanosoma rhodesiense CT infected in ICR/HA Swiss mouse assessed as 30-day increase in survival time at 0.83 mg/kg relative to control; type: functional, organism-based; design: dose 0.83 mg/kg; method in brief: as §2
[24] = system: Trypanosoma brucei rhodesiense; experiment: Antitrypanosomal activity against Trypanosoma rhodesiense CT infected in ICR/HA Swiss mouse assessed as increase in mean survival time at 0.21 mg/kg; type: functional; method in brief: as §3
[25] = system: Trypanosoma brucei rhodesiense; experiment: Antitrypanosomal activity against Trypanosoma rhodesiense CT infected in ICR/HA Swiss mouse assessed as increase in mean survival time at 0.42 mg/kg; type: functional; method in brief: as §3
[26] = system: Trypanosoma brucei rhodesiense; experiment: Antitrypanosomal activity against Trypanosoma rhodesiense CT infected in ICR/HA Swiss mouse assessed as increase in mean survival time at 0.83 mg/kg; type: functional; method in brief: as §3
[27] = system: Plasmodium berghei; experiment: Antimalarial activity against Plasmodium berghei infected in mouse assessed as increase in mean survival time at 320 mg/kg, sc administered 72 hrs post infection; type: functional; settings: route subcutaneous
[28] = system: Mus musculus; experiment: Toxicity in mouse infected with Plasmodium berghei at 640 mg/kg, sc administered 72 hrs post infection; type: organism-based; design: dose 640 mg/kg, route subcutaneous; settings: in vivo; method in brief: as §1

Row | Compound | Activity [1] | Activity [4] | Activity [5] | Activity [6] | Activity [7] | Activity [13] | Activity [14] | Activity [15] | also measured
1 | N[C+](N)c1ccc(-c2cc(Cl)c(-c3ccc([C+](N)N)cc3)o2)cc1 | inactive | Active | Active | Active | – | – | – | – | Activity [2]: Active; Activity [3]: Active
2 | CN1CCN[C+]1c1ccc(-c2ccc(-c3ccc([C+]4NCCN4C)cc3)o2)cc1.[Cl-].[Cl-] | inactive | – | – | – | Active | – | – | – | Survival [8]: 1.1 days; Survival [9]: 5.5 days; Activity [10]: Toxic; Activity [11]: Toxic; Activity [12]: Toxic
3 | N=C(N)c1ccc(/C=C/c2ccc(C(=N)N)cc2)cc1 | – | Active | Active | Active | Active | Active | Active | Active | Activity [3]: Active; Activity [16]: Active
4 | Cc1c(-c2ccc([C+]3NCCCN3)cc2)oc(-c2ccc([C+]3NCCCN3)cc2)c1C.[Cl-].[Cl-] | inactive | – | Active | Active | Active | Active | – | – | Survival [17]: 3.2 days; Activity [11]: Toxic; Activity [12]: Toxic
5 | CN1CCCN(C)[C+]1c1ccc(-c2ccc(-c3ccc([C+]4N(C)CCCN4C)cc3)o2)cc1.[Cl-].[Cl-] | inactive | – | – | – | – | – | – | – | Activity [18]: Toxic; Activity [10]: Toxic; Activity [12]: Toxic
6 | CCN(CC)CCCN[C+](N)c1ccc(-c2ccc(-c3ccc([C+](N)NCCCN(CC)CC)cc3)o2)cc1 | inactive | – | – | – | – | – | – | – | –
7 | CN1CCCN[C+]1c1ccc(-c2ccc(-c3ccc([C+]4NCCCN4C)cc3)o2)cc1.[Cl-].[Cl-] | inactive | – | – | – | – | – | – | – | Survival [19]: 0.3 days; Survival [20]: 0.7 days; Activity [21]: Toxic; Activity [18]: Toxic; Activity [10]: Toxic; Activity [12]: Toxic
8 | [Cl-].[Cl-].c1cc([C+]2NCCN2)ccc1-c1ccc(-c2ccc([C+]3NCCN3)cc2)o1 | – | – | – | – | Active | Active | Active | Active | Survival [22]: 5 days
9 | Cc1cc(-c2ccc([C+](N)N)cc2)oc1-c1ccc([C+](N)N)cc1 | inactive | Active | Active | Active | Active | Active | Active | Active | Activity [23]: Active; Activity [2]: Active; Activity [3]: Active
10 | CC1CN[C+](c2ccc(-c3ccc(-c4ccc([C+]5NCC(C)N5)cc4)o3)cc2)N1.[Cl-].[Cl-] (stereo unspecified) | inactive | – | – | – | Active | – | Active | Active | Activity [16]: Active; Survival [19]: 0.6 days; Survival [20]: 3.2 days
11 | N[C+](N)c1ccc(-c2ccc(-c3ccc([C+](N)N)cc3)o2)cc1 | inactive | Active | Active | Active | Active | Active | Active | Active | Activity [16]: Active
12 | CN1CCN(C)[C+]1c1ccc(-c2ccc(-c3ccc([C+]4N(C)CCN4C)cc3)o2)cc1.[Cl-].[Cl-] | inactive | – | – | – | – | – | – | – | Activity [18]: Toxic; Activity [10]: Toxic; Activity [12]: Toxic
13 | N[C+](N)c1ccc(-c2oc(-c3ccc([C+](N)N)cc3)c(Cl)c2Cl)cc1.[Cl-].[Cl-] | inactive | – | Active | Active | Active | Active | Active | Active | Survival [24]: 0.2 days; Survival [25]: 0.4 days; Survival [26]: 0.8 days; Survival [17]: 2 days; Survival [19]: 6.2 days
14 | NNC(=O)c1ccc(-c2ccc(-c3ccc(C(=O)NN)cc3)o2)cc1 | inactive | – | – | – | – | – | – | – | –
15 | N=C(N)c1ccc(/C=C/c2ccc(C(=N)N)cc2O)cc1 | – | Active | Active | Active | Active | Active | Active | Active | Activity [3]: Active; Activity [16]: Active
16 | Cc1c(-c2ccc([C+]3NCCN3)cc2)oc(-c2ccc([C+]3NCCN3)cc2)c1C.[Cl-].[Cl-] | inactive | – | – | Active | Active | Active | Active | Active | Activity [16]: Active; Survival [17]: 1.8 days; Survival [19]: 18 days
17 | Cc1c(-c2ccc([C+](N)N)cc2)oc(-c2ccc([C+](N)N)cc2)c1C | inactive | Active | Active | Active | Active | Active | Active | Active | –
18 | Cc1c(-c2ccc([C+]3NCC(C)N3)cc2)oc(-c2ccc([C+]3NCC(C)N3)cc2)c1C (stereo unspecified) | inactive | – | – | – | – | – | – | – | –
19 | Cl.Cl.c1cc(-c2ccc(-c3ccc(C4=NCCCN4)cc3)o2)ccc1C1=NCCCN1 | – | – | – | Active | Active | Active | Active | – | Survival [27]: 12 days; Activity [28]: Toxic
20 | N=C(N)c1ccc(OCCCCCOc2ccc(C(=N)N)cc2)cc1 | – | Active | Active | Active | Active | Active | Active | Active | Activity [16]: Active
21 | Cc1c(-c2ccc([C+](N)N)cc2)oc(-c2ccc([C+](N)N)cc2)c1Cl.[Cl-].[Cl-] | inactive | Active | Active | Active | Active | Active | Active | Active | Survival [24]: 2.1 days

Source: ChEMBL document CHEMBL3244185, “Synthesis and antiprotozoal activity of 2,5-bis(4-guanylphenyl)furans” (J Med Chem, 1977)
